Values joined by “and” are separate entries in the source; they are usually repeats but may differ in a detail not shown here. Equal values may be shown once. “Also recorded” adds a separate entry of the source. Read-outs that look alike come from different tables or passages of the source.
Key:
[1] = system: CEM cells; test: MTT cytotoxicity assay in CEM cells; assay type: cell-based; conditions: read-out: CEM- IC50, 48 h, Mean±SD, n=3
Outline: (§1)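 Cells were grown in suspension in RPMI 1640 with 10% FBS and penicillin/streptomycin/amphotericin B at 37 °C under 5% CO2. They were seeded at ~5×10^3 cells/well, kept overnight, then exposed to test compounds diluted in DMSO for 48 h. Cells were pelleted (300 g, 4 °C, 5 min) and washed twice in phosphate buffer. MTT (5 mg/ml stock) was added for 4 h at 37 °C, formazan dissolved in DMSO, and A570 read. Triplicate; IC50 given as mean±SD.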

[2] = system: K562 cells; test: MTT cytotoxicity assay in K562 cells; assay type: cell-based; conditions: read-out: K562- IC50
Outline: as §1

[3] = molecular target: HDAC4 (Homo sapiens, UniProt P56524); test: HDAC enzyme activity assay, HDAC4; assay type: biochemical
Sequence of HDAC4 (P56524 655-1084 limits assumed): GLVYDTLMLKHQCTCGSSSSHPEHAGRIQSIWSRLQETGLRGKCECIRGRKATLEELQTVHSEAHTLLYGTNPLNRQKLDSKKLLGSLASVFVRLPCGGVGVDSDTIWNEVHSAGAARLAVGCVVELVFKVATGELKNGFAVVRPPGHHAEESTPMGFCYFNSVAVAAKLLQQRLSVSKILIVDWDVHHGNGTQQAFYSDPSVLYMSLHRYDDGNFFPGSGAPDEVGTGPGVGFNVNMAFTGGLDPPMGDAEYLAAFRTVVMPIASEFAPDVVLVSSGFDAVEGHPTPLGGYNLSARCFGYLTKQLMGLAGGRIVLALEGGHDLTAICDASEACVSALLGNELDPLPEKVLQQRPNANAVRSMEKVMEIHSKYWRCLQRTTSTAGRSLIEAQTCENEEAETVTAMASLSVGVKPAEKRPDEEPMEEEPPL
Outline: (§2)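 Enzymes were recombinant: HDAC8, and the codon-optimised human HDAC4 catalytic domain (pET14b). Serial inhibitor dilutions in 25 mM Tris-HCl, 75 mM KCl, 0.001% Pluronic F-127, pH 8.0 were pre-incubated with enzyme for 1 h at 30 °C. Reaction ran 60 min at 30 °C with 20 μM Boc-Lys(trifluoroacetyl)-AMC and was stopped with 1.7 μM SATFMK. Trypsin (0.4 mg/ml) released AMC; fluorescence read at Ex 350/Em 450 nm. Triplicate; IC50 from dose-response curves.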

[4] = molecular target: T1, HDAC8 (Homo sapiens, UniProt Q9BY41); test: HDAC enzyme activity assay, HDAC8; assay type: biochemical; conditions: for HDAC-8 relative enzyme activity: primary screening at 50 μM
T1 sequence (Q9BY41 1-377): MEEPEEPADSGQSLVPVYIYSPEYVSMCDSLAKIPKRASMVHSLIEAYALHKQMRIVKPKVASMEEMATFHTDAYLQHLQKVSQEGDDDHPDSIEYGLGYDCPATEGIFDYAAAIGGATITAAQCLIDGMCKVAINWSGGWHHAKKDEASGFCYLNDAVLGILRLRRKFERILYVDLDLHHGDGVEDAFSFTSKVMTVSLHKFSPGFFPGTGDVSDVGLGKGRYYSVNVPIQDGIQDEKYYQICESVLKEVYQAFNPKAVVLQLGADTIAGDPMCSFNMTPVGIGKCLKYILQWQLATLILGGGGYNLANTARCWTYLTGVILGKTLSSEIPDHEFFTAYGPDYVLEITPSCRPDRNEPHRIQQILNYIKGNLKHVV
Outline: as §2

[5] = system: GLUT5; assay type: cell-based, human; conditions: up to 100 μM
Outline: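 Uses hexose-transporter-null VW4000 yeast expressing human GLUT5, cultured at 30 °C and 180 rpm. Cells were grown one day in YEP/2% maltose with G418, then 1–2 days in YEP/2% fructose starting from OD600 ~0.5. Washed cells in PBS pH 7.4 (OD600 ~10) took up 10 mM C14-fructose for 10 min. Uptake was stopped with ice-cold KPi/LiCl quench buffer pH 5.5, then filtered and scintillation-counted. Controls were 1% DMSO and 100 μM MSNBA. Screening was at 100 μM; three independent measurements.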

[6] = molecular target: T2, GLUT1 (Homo sapiens, UniProt P11166); assay type: cell-based; conditions: for IC50: GLUT1 IC50, hxt0 yeast cells expressing GLUT1, 5 mM C14-glucose, 10 minutes; for decrease of relative transport activity of GLUT1: primary screen, 100 μM compound
T2 sequence (P11166 1-492): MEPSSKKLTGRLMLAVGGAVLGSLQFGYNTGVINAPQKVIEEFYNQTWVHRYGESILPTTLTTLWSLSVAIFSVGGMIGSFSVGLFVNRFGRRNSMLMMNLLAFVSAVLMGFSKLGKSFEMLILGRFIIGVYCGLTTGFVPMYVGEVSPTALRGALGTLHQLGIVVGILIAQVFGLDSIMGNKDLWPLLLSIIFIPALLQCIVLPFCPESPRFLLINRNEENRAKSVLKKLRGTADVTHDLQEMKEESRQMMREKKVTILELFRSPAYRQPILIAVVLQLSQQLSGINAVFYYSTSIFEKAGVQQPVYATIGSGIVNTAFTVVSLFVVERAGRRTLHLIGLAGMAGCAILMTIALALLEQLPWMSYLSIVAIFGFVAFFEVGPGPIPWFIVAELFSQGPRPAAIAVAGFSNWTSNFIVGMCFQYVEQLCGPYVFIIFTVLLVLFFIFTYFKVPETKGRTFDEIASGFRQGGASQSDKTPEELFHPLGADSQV
Outline: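 VW4000fgy1 hxt0 yeast carrying human GLUT1 were grown at 30 °C: first in SC-uracil/2% maltose for 2–3 days, then 1–2 days in SC-uracil/2% glucose from OD600 ~0.5. Cells were resuspended in PBS pH 7.4 at OD600 ~10 and given 5 mM C14-glucose for 10 min. Uptake was quenched with ice-cold buffer pH 5.5, filtered, and counted. Controls: 1% DMSO and 200 μM phloretin.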

[7] = molecular target: T3, GLUT4 (Homo sapiens, UniProt P14672); assay type: cell-based
T3 sequence (P14672 1-509): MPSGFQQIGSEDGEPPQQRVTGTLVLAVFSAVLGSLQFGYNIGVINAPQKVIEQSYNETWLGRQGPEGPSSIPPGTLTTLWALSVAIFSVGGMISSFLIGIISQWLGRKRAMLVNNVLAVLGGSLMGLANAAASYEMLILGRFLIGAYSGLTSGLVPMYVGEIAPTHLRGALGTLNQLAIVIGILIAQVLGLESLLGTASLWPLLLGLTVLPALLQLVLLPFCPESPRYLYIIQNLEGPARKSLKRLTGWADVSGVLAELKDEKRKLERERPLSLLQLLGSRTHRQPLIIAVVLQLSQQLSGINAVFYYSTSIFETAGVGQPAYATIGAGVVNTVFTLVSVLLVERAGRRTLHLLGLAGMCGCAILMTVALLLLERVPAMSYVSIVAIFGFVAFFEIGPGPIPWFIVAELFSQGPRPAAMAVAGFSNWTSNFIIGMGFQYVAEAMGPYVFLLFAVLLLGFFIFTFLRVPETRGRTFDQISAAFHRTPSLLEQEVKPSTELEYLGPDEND
Outline: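 VW4000fgy1erg4 hxt0 yeast expressing human GLUT4 were cultured at 30 °C, first in SC-uracil/1% maltose and then in SC-uracil/0.2% glucose from OD600 ~0.5. Cells in PBS pH 7.4 (OD600 ~10) were fed 5 mM C14-glucose for 10 min. The reaction was quenched in ice-cold buffer pH 5.5, then filtered and scintillation-counted. Vehicle control was 1% DMSO; 200 μM phloretin served as positive control.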

Compound | IC50 [1] [µM] | IC50 ([2]; MTT, 48 h, Mean±SD, n=3) [µM] | IC50 ([2]; Homo sapiens, K562, 48 h) [µM] | further results
O=C(CN1C(=O)SC(=Cc2ccc(Br)cc2)C1=O)Nc1ccc(F)cc1F [Compound G2, 2-[5-(4-Bromobenzylidene)-2,4-dioxo-thiazolidin-3-yl]-N-(2,4-diflurophenyl)acetamide] | 47.7 ± 2.12 | > 50 | – | –
Cc1ccc(C=C2SC(=O)N(CC(=O)Nc3ccc(F)cc3F)C2=O)cc1C [Compound G4, N-[2,4-Difluorophenyl)-2-[5-(3,4-dimethylbenzylidene)-2,4-dioxothiazolidin-3-yl]acetamide] | – | – | > 50 | –
O=C(CN1C(=O)SC(=Cc2ccc(Cl)cc2)C1=O)Nc1ccc(F)cc1F [Compound G6, 2-[5-(4-Chlorobenzylidene)-2,4-dioxothiazolidin-3-yl]-N-(2,4-diflurophenyl)acetamide] | 39.3 ± 2.68 | 48.2 ± 1.23 | – | IC50 ([3]; read-out: HDAC4 IC50, Means ±SD, n=3): > 50 µM; HDAC-8 relative enzyme activity [4]: < 50%; IC50 ([4]; read-out: HDAC8 IC50, Means ±SD, n=3): 49 ± 5 µM
O=C(CN1C(=O)SC(=Cc2ccc(F)cc2F)C1=O)Nc1ccc(Cl)cc1C(F)(F)F [Compound G7, N-(4-Chloro-2-trifluoromethylphenyl)-2-[5-(2,4-difluorobenzylidene)-2,4-dioxothiazolidin-3-yl] acetamide] | 40.4 ± 2.94 | 36.8 ± 1.77 | – | –
O=C(CN1C(=O)SC(=Cc2ccc(F)cc2F)C1=O)Nc1ccc(F)cc1F [Compound G8, 2-[5-(2,4-Difluorobenzylidene)-2,4-dioxothiazolidin-3-yl]-N-(2,4-diflurophenyl)acetamide] | 4.77 ± 1.51 | 34.5 ± 3.01 | – | –
O=C(CN1C(=O)SC(=Cc2ccc(F)cc2)C1=O)Nc1ccc(Cl)cc1C(F)(F)F [Compound G9, N-(4-Chloro-2-trifluoromethylphenyl)-2-[5-(4-fluorobenzylidene)-2,4-dioxothiazolidin-3-yl]acetamide] | – | – | 43.6 ± 2.23 | IC50 [3]: > 50 µM; IC50 [4]: 45 ± 5 µM; HDAC-8 relative enzyme activity [4]: < 50%
O=C(CN1C(=O)SC(=Cc2ccc(F)cc2)C1=O)Nc1ccc(F)cc1F [Compound G10, N-(2,4-Difluoropheyl)-2-[5-(4-fluoro-benzylidene)-2,4-dioxothiazolidin-3-yl]acetamide] | 27.4 ± 3.06 | 45.4 ± 1.13 | – | –
Cc1ccc(C=C2SC(=O)N(CC(=O)Nc3ccc(F)cc3F)C2=O)cc1 [Compound G12, N-(2,4-Difluoropheyl)-2-[5-(4-methylbenzylidene)-2,4-dioxothiazolidin-3-yl]acetamide] | 9.93 ± 2.03 | > 50 | – | –
O=C(CN1C(=O)SC(=Cc2ccccc2)C1=O)Nc1ccc(F)cc1F [Compound G14, 2-[5-Benzylidene-2,4-dioxothiazolidin-3-yl]-N-(2,4-difluorophenyl)acetamide] | – | – | > 50 | –
O=C(CN1C(=O)SC(=Cc2ccc(F)cc2F)C1=O)Nc1cccc(C(F)(F)F)c1 [Compound G15, 2-(5-(2,4-difluorobenzylidene)-2,4-dioxothiazolidin-3-yl)-N-(3-(trifluoromethyl)phenyl) acetamide] | 17.3 ± 1.16 | > 50 | – | –
O=C(CN1C(=O)SC(=Cc2ccc(F)cc2)C1=O)Nc1cccc(C(F)(F)F)c1 [Compound G16, 2-(5-(4-fluorobenzylidene)-2,4-dioxothiazolidin-3-yl)-N-(3-(trifluoromethyl)phenyl)acetamide] | – | – | 23.5 ± 1.94 | GLUT5 inhibition, result in words [5]: did not affect GLUT5; also recorded: neither G16 nor G17 altered the transport activity of GLUT5; IC50 [6]: 26.6 µM and 26.8 µM; decrease of relative transport activity of GLUT1 [6]: > 50%; IC50 [7]: 21.6 ± 4.5 µM; decrease of relative transport activity of GLUT4 ([7]; primary screen, 100 μM compound): > 50%
O=C(CN1C(=O)SC(=Cc2ccccc2)C1=O)Nc1nc2c(Cl)cccc2s1 [Compound G17, 2-(5-benzylidene-2,4-dioxothiazolidin-3-yl)-N-(4-chlorobenzo[d]thiazol-2-yl)acetamide] | – | – | 79 ± 3.66 | GLUT5 inhibition, result in words [5]: neither G16 nor G17 altered the transport activity of GLUT5; IC50 [6]: 12.6 ± 1.2 µM; decrease of relative transport activity of GLUT1 [6]: > 50%; GLUT1 inhibition, result in words ([6]; up to 100 μM): selective inhibitor of GLUT1
CC(=O)O[C@H]1C(=O)[C@@]2(C)[C@H]([C@H](OC(=O)c3ccccc3)[C@]3(O)C[C@H](OC(=O)[C@H](O)[C@@H](NC(=O)c4ccccc4)c4ccccc4)C(C)=C1C3(C)C)[C@]1(OC(C)=O)CO[C@@H]1C[C@@H]2O [Paclitaxel, reference compound] | – | – | 0.29 ± 0.15 | –
CCc1ccc(CCOc2ccc(CC3SC(=O)NC3=O)cc2)nc1 (stereo not drawn) [Pioglitazone, reference compound] | – | – | 32 ± 3.66 | –
